Data as given in ChEMBL document CHEMBL3526048, “In vitro metabolism of rivoglitazone, a novel peroxisome proliferator-activated receptor γ agonist, in rat, monkey, and human liver microsomes and freshly isolated hepatocytes” (Drug Metab Dispos, 2011).

Experiments:
Cytochrome P450 2C19 = Cytochrome P450 2C19 (Homo sapiens, UniProt P33261); assay: Activity of human CYP2C19 expressed in microsomes isolated from baculovirus infected insect cell assessed as enzyme-mediated compound formation treated with [14C]-rivoglitazone at 20 uM after 2 hrs by radio-HPLC/LC-MS/MS analysis in presence of NADPH-generating system and NADPH-generating system/SAM; assay type: ADME
Chain of Cytochrome P450 2C19 (P33261 whole entry): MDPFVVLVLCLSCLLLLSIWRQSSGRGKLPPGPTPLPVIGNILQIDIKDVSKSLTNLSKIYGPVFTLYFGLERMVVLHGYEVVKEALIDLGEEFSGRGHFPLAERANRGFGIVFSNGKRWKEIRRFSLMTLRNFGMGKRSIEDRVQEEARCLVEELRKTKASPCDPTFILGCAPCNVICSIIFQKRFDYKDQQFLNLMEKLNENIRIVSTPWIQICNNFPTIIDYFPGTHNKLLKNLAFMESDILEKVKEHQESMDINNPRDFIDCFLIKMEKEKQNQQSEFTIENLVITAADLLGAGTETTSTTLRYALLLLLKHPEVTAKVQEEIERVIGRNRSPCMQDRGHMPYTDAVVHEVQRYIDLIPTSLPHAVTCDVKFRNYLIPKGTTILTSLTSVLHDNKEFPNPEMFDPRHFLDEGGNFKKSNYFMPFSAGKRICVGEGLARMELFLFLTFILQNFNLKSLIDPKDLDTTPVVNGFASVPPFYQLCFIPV
Summary of the method: (§1)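 Baculovirus/insect-cell microsomes expressing single human CYPs, 1 mg/ml protein, with 50 mM potassium phosphate (pH 7.4) or 100 mM Tris-HCl (pH 7.5). NADPH-generating system: 2 mM NADP⁺, 20 mM glucose 6-phosphate, 2 units/ml G6PDH, 10 mM MgCl₂. [¹⁴C]rivoglitazone at 20 μM, 2 h at 37°C with shaking. Control used insect-cell control supersomes. Stopped with acetonitrile; supernatant concentrated under nitrogen; metabolites analysed by radio-HPLC, LC-MS and LC-MS/MS.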

Cytochrome P450 1A2 = target: T1, Cytochrome P450 1A2 (Homo sapiens, UniProt P05177); assay: Activity of human CYP1A2 expressed in microsomes isolated from baculovirus infected insect cell assessed as enzyme-mediated compound formation treated with [14C]-rivoglitazone at 20 uM after 2 hrs by radio-HPLC/LC-MS/MS analysis in presence of NADPH-generating system and NADPH-generating system/SAM; assay type: ADME; summary of the method: as §1
T1 sequence (P05177 whole entry): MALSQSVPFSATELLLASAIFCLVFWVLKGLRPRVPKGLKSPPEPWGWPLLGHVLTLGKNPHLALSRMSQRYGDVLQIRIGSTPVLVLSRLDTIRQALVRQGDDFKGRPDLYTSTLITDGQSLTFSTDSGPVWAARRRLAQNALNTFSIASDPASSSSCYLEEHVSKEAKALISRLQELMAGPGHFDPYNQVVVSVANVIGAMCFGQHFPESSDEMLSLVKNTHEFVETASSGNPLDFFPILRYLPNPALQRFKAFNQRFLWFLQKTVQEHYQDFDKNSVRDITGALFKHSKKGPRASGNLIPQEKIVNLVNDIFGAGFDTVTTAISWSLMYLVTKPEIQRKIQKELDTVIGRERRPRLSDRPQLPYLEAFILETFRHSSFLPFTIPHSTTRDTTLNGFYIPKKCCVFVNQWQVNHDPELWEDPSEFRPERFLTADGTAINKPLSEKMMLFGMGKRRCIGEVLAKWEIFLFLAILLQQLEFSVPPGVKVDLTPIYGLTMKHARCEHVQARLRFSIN

Cytochrome P450 2C9 = Cytochrome P450 2C9 (Homo sapiens, UniProt P11712); assay: Activity of human CYP2C9 expressed in microsomes isolated from baculovirus infected insect cell assessed as enzyme-mediated compound formation treated with [14C]-rivoglitazone at 20 uM after 2 hrs by radio-HPLC/LC-MS/MS analysis in presence of NADPH-generating system and NADPH-generating system/SAM; assay type: ADME
Chain of Cytochrome P450 2C9 (P11712 whole entry): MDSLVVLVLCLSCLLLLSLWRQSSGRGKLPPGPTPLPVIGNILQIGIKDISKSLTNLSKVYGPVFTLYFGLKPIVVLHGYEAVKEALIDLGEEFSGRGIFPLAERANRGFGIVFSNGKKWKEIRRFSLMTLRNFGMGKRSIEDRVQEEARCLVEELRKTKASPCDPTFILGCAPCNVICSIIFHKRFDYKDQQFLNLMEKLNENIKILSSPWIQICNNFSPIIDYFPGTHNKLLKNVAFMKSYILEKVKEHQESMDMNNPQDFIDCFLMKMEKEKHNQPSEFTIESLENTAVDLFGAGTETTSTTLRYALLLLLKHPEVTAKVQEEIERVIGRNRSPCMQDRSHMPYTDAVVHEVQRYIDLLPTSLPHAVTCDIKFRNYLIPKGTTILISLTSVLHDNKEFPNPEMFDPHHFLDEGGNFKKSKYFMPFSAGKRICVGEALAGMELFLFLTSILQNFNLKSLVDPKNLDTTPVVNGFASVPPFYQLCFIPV

Liver microsome [1] = assay: Drug level in human liver microsomes treated with [14C]-rivoglitazone at 20 uM after 2 hrs by radio-HPLC/LC-MS/MS analysis in presence of NADPH-generating system and NADPH-generating system/SAM; assay type: ADME
Summary of the method: (§2)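 Pooled male liver microsomes (1 mg/ml protein; rat from 94 Sprague-Dawley, monkey from 8 cynomolgus, human from 23 donors) were incubated with [¹⁴C]rivoglitazone (20 μM). Buffer: 10 mM potassium phosphate (pH 7.4). Cofactors: NADPH-generating system (2 mM NADP⁺, 20 mM G6P, 2 U/ml G6PDH, 10 mM MgCl₂), with or without 2 mM SAM. Incubation 2 h at 37°C with shaking; controls lacked NADPH system and SAM alone. Acetonitrile stop, radio-HPLC plus LC-MS.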

Cytochrome P450 3A5 = Cytochrome P450 3A5 (Homo sapiens, UniProt P20815); assay: Activity of human CYP3A5 expressed in microsomes isolated from baculovirus infected insect cell assessed as enzyme-mediated compound formation treated with [14C]-rivoglitazone at 20 uM after 2 hrs by radio-HPLC/LC-MS/MS analysis in presence of NADPH-generating system and NADPH-generating system/SAM; assay type: ADME
Chain of Cytochrome P450 3A5 (P20815 whole entry): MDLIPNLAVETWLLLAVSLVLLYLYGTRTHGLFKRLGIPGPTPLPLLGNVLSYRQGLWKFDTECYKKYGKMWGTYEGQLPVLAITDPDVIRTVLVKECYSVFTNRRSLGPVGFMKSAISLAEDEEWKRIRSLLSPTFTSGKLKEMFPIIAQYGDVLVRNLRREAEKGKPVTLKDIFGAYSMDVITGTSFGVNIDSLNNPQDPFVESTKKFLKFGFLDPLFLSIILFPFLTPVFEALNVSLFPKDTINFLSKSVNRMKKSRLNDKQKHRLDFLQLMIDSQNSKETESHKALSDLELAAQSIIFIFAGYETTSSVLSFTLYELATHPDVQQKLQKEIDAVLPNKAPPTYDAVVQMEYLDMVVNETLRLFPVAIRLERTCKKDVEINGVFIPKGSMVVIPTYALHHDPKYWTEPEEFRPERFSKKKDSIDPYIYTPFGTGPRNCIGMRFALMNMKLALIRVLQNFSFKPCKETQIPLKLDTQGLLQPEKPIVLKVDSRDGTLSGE
Summary of the method: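 cDNA-expressed human CYP3A5 in baculovirus-insect-cell microsomes (1 mg/ml protein) was incubated with [¹⁴C]rivoglitazone (20 μM) in 50 mM potassium phosphate (pH 7.4) or 100 mM Tris-HCl (pH 7.5). NADPH-generating system: 2 mM NADP⁺, 20 mM glucose 6-phosphate, 2 units/ml G6PDH, 10 mM MgCl₂. Incubation ran 2 h at 37°C with shaking; insect-cell control supersomes served as control. Acetonitrile stop, supernatant concentrated, then radio-HPLC, LC-MS and LC-MS/MS.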

Plasma = assay: Drug level in po dosed monkey plasma treated with [14C]-rivoglitazone; assay type: ADME, organism-based, Macaca mulatta; conditions: rhesus monkey, in vivo
[2] = Drug level in po dosed monkey liver microsomes treated with [14C]-rivoglitazone; assay type: ADME, organism-based, Macaca mulatta; conditions: rhesus monkey, in vivo
[3] = Drug level in po dosed monkey bile treated with [14C]-rivoglitazone; assay type: ADME, organism-based, Macaca mulatta; conditions: rhesus monkey, in vivo
[4] = Retention time of the compound by LC-MS/MS analysis; assay type: physicochemical
Summary of the method: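 LC-MS/MS used a YMC-Pack ODS-A column (1.5 × 150 mm, 5 μm) at 30°C, 0.1 ml/min. Mobile phase was water and acetonitrile, each with 0.01% TFA. Gradient: 12→60% B over 30 min, →90% B over 5 min, hold 5 min. Detection was UV 220 nm with positive ESI Q-TOF (capillary 3300 V, cone 45 V), collision energy 20 eV and xenon as collision gas.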

Liver microsome [5] = assay: Drug level in Sprague-Dawley rat liver microsomes treated with [14C]-rivoglitazone at 20 uM after 2 hrs by radio-HPLC/LC-MS/MS analysis in presence of NADPH-generating system and NADPH-generating system/SAM; assay type: ADME; summary of the method: as §2
Cytochrome P450 2C8 = target: T2, Cytochrome P450 2C8 (Homo sapiens, UniProt P10632); assay: Activity of human CYP2C8 expressed in microsomes isolated from baculovirus infected insect cell assessed as enzyme-mediated compound formation treated with [14C]-rivoglitazone at 20 uM after 2 hrs by radio-HPLC/LC-MS/MS analysis in presence of NADPH-generating system and NADPH-generating system/SAM; assay type: ADME; summary of the method: as §1
T2 sequence (P10632 whole entry): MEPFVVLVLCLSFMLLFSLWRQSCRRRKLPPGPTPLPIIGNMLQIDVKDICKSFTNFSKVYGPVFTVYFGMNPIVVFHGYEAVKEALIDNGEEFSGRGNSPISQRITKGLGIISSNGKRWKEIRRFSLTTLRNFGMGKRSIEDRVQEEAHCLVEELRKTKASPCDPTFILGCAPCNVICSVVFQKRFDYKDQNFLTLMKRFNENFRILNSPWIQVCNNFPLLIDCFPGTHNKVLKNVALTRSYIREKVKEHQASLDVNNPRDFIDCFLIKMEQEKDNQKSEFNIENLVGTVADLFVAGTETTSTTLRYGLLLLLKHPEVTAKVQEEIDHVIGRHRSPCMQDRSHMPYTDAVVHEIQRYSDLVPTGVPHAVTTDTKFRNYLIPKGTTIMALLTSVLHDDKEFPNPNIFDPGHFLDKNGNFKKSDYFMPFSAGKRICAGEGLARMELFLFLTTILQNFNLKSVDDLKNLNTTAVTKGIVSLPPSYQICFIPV

[6] = Drug level in cynomolgus monkey liver microsomes treated with [14C]-rivoglitazone at 20 uM after 2 hrs by radio-HPLC/LC-MS/MS analysis in presence of NADPH-generating system and NADPH-generating system/SAM; assay type: ADME, Macaca fascicularis; summary of the method: as §2
Hepatocyte [7] = assay: Drug level in rat hepatocytes treated with [14C]-rivoglitazone at 30 uM after 3 hrs by radio-HPLC/LC-MS/MS analysis in presence of NADPH-generating system and NADPH-generating system/SAM; assay type: ADME, cell-based
Hepatocyte [8] = assay: Drug level in human hepatocytes treated with [14C]-rivoglitazone at 30 uM after 3 hrs by radio-HPLC/LC-MS/MS analysis in presence of NADPH-generating system and NADPH-generating system/SAM; assay type: ADME, cell-based
Cytochrome P450 3A4 = Cytochrome P450 3A4 (Homo sapiens, UniProt P08684); assay: Activity of human CYP3A4 expressed in microsomes isolated from baculovirus infected insect cell assessed as enzyme-mediated compound formation treated with [14C]-rivoglitazone at 20 uM after 2 hrs by radio-HPLC/LC-MS/MS analysis in presence of NADPH-generating system and NADPH-generating system/SAM; assay type: ADME
Chain of Cytochrome P450 3A4 (P08684 whole entry): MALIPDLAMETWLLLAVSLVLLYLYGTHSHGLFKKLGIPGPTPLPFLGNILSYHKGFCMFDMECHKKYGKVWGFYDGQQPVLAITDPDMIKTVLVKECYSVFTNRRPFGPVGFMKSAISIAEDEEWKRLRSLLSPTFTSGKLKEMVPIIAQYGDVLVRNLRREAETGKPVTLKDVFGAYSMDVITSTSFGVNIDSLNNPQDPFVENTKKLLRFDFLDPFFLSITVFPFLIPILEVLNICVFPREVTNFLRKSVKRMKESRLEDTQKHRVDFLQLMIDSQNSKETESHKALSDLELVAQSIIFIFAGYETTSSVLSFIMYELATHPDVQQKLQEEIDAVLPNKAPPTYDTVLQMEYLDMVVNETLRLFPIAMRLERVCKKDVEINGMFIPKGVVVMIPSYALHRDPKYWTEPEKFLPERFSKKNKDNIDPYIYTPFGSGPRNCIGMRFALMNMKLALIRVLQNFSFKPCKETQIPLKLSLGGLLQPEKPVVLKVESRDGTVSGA

Cytochrome P450 2D6 = Cytochrome P450 2D6 (Homo sapiens, UniProt P10635); assay: Activity of human CYP2D6 expressed in microsomes isolated from baculovirus infected insect cell assessed as enzyme-mediated compound formation treated with [14C]-rivoglitazone at 20 uM after 2 hrs by radio-HPLC/LC-MS/MS analysis in presence of NADPH-generating system and NADPH-generating system/SAM; assay type: ADME
Chain of Cytochrome P450 2D6 (P10635 whole entry): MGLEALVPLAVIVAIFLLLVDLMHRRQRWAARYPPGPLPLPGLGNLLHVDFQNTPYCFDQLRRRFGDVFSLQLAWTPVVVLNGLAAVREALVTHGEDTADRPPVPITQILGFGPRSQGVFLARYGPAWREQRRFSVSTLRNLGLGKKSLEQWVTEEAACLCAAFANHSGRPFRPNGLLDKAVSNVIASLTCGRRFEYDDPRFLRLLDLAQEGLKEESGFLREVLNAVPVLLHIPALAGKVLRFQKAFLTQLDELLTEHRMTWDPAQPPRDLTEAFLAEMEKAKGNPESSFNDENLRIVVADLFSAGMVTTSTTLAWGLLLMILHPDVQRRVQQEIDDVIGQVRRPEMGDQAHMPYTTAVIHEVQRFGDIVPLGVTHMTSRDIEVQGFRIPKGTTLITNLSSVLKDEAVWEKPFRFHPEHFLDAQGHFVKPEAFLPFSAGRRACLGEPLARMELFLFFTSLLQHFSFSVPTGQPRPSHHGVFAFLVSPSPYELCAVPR

Drug metabolism (Cytochrome P450 2C19): metabolite_detected | Drug metabolism (Cytochrome P450 1A2): metabolite_detected | Drug metabolism (Cytochrome P450 2C9): metabolite_detected | Drug metabolism (Liver microsome [1]): metabolite_detected | Drug metabolism (Cytochrome P450 3A5): metabolite_detected | Drug metabolism (Plasma): metabolite_detected | Drug metabolism [2]: metabolite_detected | Drug metabolism [3]: metabolite_detected | Retention_time [4]: 20.9 min | Drug metabolism (Liver microsome [5]): metabolite_detected | Drug metabolism (Cytochrome P450 2C8): metabolite_detected | Drug metabolism [6]: metabolite_detected | Drug metabolism (Hepatocyte [7]): metabolite_detected | Drug metabolism (Hepatocyte [8]): metabolite_detected | Drug metabolism (Cytochrome P450 3A4): metabolite_detected | Drug metabolism (Cytochrome P450 2D6): metabolite_detected
SMILES: COc1ccc2nc(COc3ccc(CC4SC(=O)NC4=O)cc3)[nH]c2c1 (stereo unspecified)
